Assay results reported in ChEMBL document CHEMBL2203151, “Cytotoxic alkaloids from the whole plants of Zephyranthes candida” (J Nat Prod, 2012).

Tests used:
HT-29 [1] = assay: Cytotoxicity against human HT-29 cells after 48 hrs by MTT assay; format: functional, cell-based; conditions: HT-29, 48 h
K562 [2] = assay: Cytotoxicity against human K562 cells after 48 hrs by MTT assay; format: functional, cell-based; conditions: K562, 48 h
HL-60 = assay: Cytotoxicity against human HL60 cells after 48 hrs by MTT assay; format: functional, cell-based; conditions: HL-60, 48 h
A549 [3] = assay: Cytotoxicity against human A549 cells after 48 hrs by MTT assay; format: functional, cell-based; conditions: A549, 48 h
HepG2 [4] = assay: Cytotoxicity against human HepG2 cells after 48 hrs by MTT assay; format: functional, cell-based; conditions: HepG2, 48 h
[5] = Cytotoxicity against human BEAS2B cells after 48 hrs by MTT assay; format: cell-based; conditions: BEAS-2B
Summary of the method: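 Beas-2B immortalized, non-cancerous bronchial epithelial cells grown in RPMI-1640 or DMEM with 10% FBS, 5% CO2, 37°C. Cells were seeded and allowed to adhere 12 h before compound addition, then exposed for 48 h. DMSO negative and cisplatin positive controls were included. Viability was measured by MTT absorbance at 595 nm, and IC50 was calculated by the Reed–Muench method.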

HT-29 [6] = assay: Selectivity index, ratio of IC50 for human BEAS2B cells to IC50 for human HT-29 cells; format: functional
A549 [7] = assay: Selectivity index, ratio of IC50 for human BEAS2B cells to IC50 for human A549 cells; format: functional
[8] = Selectivity index, ratio of IC50 for human BEAS2B cells to IC50 for human HL60 cells; format: functional
HepG2 [9] = assay: Selectivity index, ratio of IC50 for human BEAS2B cells to IC50 for human HepG2 cells; format: functional
K562 [10] = assay: Selectivity index, ratio of IC50 for human BEAS2B cells to IC50 for human K562 cells; format: functional

| Structure (SMILES) | IC50 (HT-29 [1]) | IC50 (K562 [2]) | IC50 (HL-60) | IC50 (A549 [3]) | IC50 (HepG2 [4]) | IC50 [5] | Ratio IC50 (HT-29 [6]) | Ratio IC50 (A549 [7]) | Ratio IC50 [8] | Ratio IC50 (HepG2 [9]) | Ratio IC50 (K562 [10]) |
| --- | --- | --- | --- | --- | --- | --- | --- | --- | --- | --- | --- |
| CO[C@@H]1C=C[C@@]23c4cc5c(cc4C(=O)O[C@H]2CN(C)[C@H]3C1)OCO5 | > 10 µM | > 10 µM | > 10 µM | > 10 µM | > 10 µM |  |  |  |  |  |  |
| O[C@H]1[C@H]2c3cc4c(cc3CN3CCC(=C[C@@H]1O)[C@H]23)OCO4 [LYCORINE] | 3.2 µM | 2.3 µM | 1.6 µM | 1.9 µM | 3.7 µM | 4.9 µM |  |  |  |  |  |
| c1ccc2c(c1)ncc1cc3c(cc12)OCO3 [TRISPHAERIDINE] | > 10 µM | > 10 µM | > 10 µM | > 10 µM | > 10 µM |  |  |  |  |  |  |
| COc1cc2c(c(OC)c1OC)[C@@H](OC)O[C@@H]1CC=C3CCN(C)[C@H]3[C@H]21 | > 10 µM | > 10 µM | > 10 µM | > 10 µM | > 10 µM |  |  |  |  |  |  |
| O=c1c2cc3c(cc2c2ccccc2n1CCc1ccccc1)OCO3 | 2.3 µM | 0.7 µM | 0.81 µM | 13 µM | 1.4 µM | 7.3 µM | 3.2 | 0.56 | 9 | 5.2 | 10 |
| CC(C)CCn1c(=O)c2cc3c(cc2c2ccccc21)OCO3 | > 10 µM | > 10 µM | > 10 µM | > 10 µM | > 10 µM |  |  |  |  |  |  |
| CO[C@@H]1C=C[C@@]23c4cc5c(cc4C(O)[N+](C)(C[C@@H]2O)[C@H]3C1)OCO5.[Cl-] (mixture of isomers) | 1.2 µM | 1 µM | 0.91 µM | 1.1 µM | 1.5 µM | 3.7 µM | 3.1 | 3.4 | 4.1 | 2.5 | 3.7 |
| CO[C@@H]1C=C[C@@]23c4cc5c(cc4CO[C@]2(O)CN(C)[C@H]3C1)OCO5 [TAZETTINE] | > 10 µM | > 10 µM | > 10 µM | > 10 µM | > 10 µM |  |  |  |  |  |  |
| CCOC(=O)CCn1c(=O)c2cc3c(cc2c2ccccc21)OCO3 | > 10 µM | > 10 µM | > 10 µM | > 10 µM | > 10 µM | > 40 µM |  |  |  |  |  |
| C/C=C/C=C/C(=O)N1C[C@H](C)NC[C@H]1C [NIGRAGILLIN] | > 10 µM | > 10 µM | > 10 µM | > 10 µM | > 10 µM |  |  |  |  |  |  |
| CN1Cc2cc3c(cc2-c2ccccc21)OCO3 | > 10 µM | > 10 µM | > 10 µM | > 10 µM | > 10 µM |  |  |  |  |  |  |
| CO[C@@H]1C=C[C@@]23c4cc5c(cc4CN(C[C@@H]2O)[C@H]3C1)OCO5 [(+)-HAEMANTHAMINE] | 2.1 µM | 2.5 µM | 1.4 µM | 2.5 µM | 4.8 µM |  |  |  |  |  |  |
| Cn1c(=O)c2cc3c(cc2c2ccccc21)OCO3 | > 10 µM | > 10 µM | > 10 µM | > 10 µM | > 10 µM |  |  |  |  |  |  |
| CCOC(=O)CCCn1c(=O)c2cc3c(cc2c2ccccc21)OCO3 | > 10 µM | > 10 µM | > 10 µM | > 10 µM | > 10 µM | 36 µM |  |  |  |  |  |
| CO[C@H]1C=C[C@@]23c4cc5c(cc4CN(C)[C@@H]2C(=O)N(C)[C@H]3C1)OCO5 (relative stereo) | > 10 µM | > 10 µM | > 10 µM | > 10 µM | > 10 µM |  |  |  |  |  |  |
